Experimental data reported in publication PMC4007056 (Molecular cancer therapeutics, 2014).

What was measured:
[1] = tested on: intracranial HIFko tumors; assay: treatment of intracranial HIFko tumor-bearing mice with targeted Cbl; format: in vivo, mouse
Outline: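 Athymic female Balb/c nu-nu mice (4–6 wks) bearing intracranial HIFko tumours were randomised to groups of 4 from day 5 post-implantation. They received i.v. PBS, peptide–drug conjugate (5 mg/kg), or free drug at the same molar amount, every second day. Body weight was monitored, and mice were sacrificed once weight loss exceeded 10%.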

[2] = tested on: subcutaneous tumors established from the HIFko cells; assay: in vivo homing of fluorescein-conjugated peptide, subcutaneous HIFko tumors; set-up: species or system mouse; details: fluorescein-conjugated peptide i.v., 60 min
Outline: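 Athymic female Balb/c nu-nu mice (4–6 wk) were grafted subcutaneously on the abdominal side with 5×10^6 HIFko cells. Fluorescein-labelled peptide was given intravenously and circulated one hour. Frozen tissue sections (5–10 µm) were stained with rabbit anti-FITC antibody, Alexa-conjugated secondary antibody and DAPI, then viewed by fluorescence microscopy.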

[3] = tested on: tumors derived from VEGF-expressing HIFko cells; assay: in vivo homing of fluorescein-conjugated peptide, VEGF-expressing HIFko tumors; set-up: species or system mouse; details: fluorescein-conjugated peptide i.v., 60 min; i.c. tumors
Outline: (§1)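 Athymic female Balb/c nu-nu mice (4–6 wk) with intracranial tumors, used 10–21 days after inoculation. Fluorescein-labelled peptide (100 µM, 100 µl/animal) was injected into the tail vein and circulated 60 min. Mice were perfused through the […] and tumors excised. Frozen sections (5–10 µm) were stained with rabbit anti-FITC, anti-PECAM-1 for vessels and DAPI, then examined by fluorescence microscopy.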

[4] = tested on: rat BT4C glioma xenografts; assay: in vivo homing of fluorescein-conjugated peptide, BT4C glioma; set-up: species or system mouse; details: fluorescein-conjugated peptide i.v., 60 min
Outline: as §1

[5] = tested on: orthotopic MDA-MB-231 human breast cancer xenografts; assay: in vivo homing of fluorescein-conjugated peptide, MDA-MB-231 xenografts; set-up: species or system mouse; details: fluorescein-conjugated peptide i.v., 60 min
Outline: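 Athymic female Balb/c nu-nu mice (4–6 wk) bearing xenografts received fluorescein-labelled peptide intravenously, circulated one hour. Frozen sections (5–10 µm) were stained with rabbit anti-FITC and anti-PECAM-1 antibodies, Alexa-conjugated secondaries and DAPI, then examined under a fluorescence microscope.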

[6] = tested on: intracranial U87MG human glioma; assay: in vivo homing of fluorescein-conjugated peptide, i.c. U87MG glioma; set-up: species or system mouse; details: fluorescein-conjugated peptide i.v., 60 min
Outline: as §1

[7] = tested on: i.c. tumors derived from MDGI expressing U87MG cells; format: in vivo, mouse; details: MDGI expressing versus control U87MG tumors; fluorescein-conjugated peptide i.v.
[8] = tested on: intracranial HIFko tumors; assay: in vivo homing of intravenously injected phage; set-up: species or system mouse; details: intravenous injection; compared to control phage; mean of three experiments
Outline: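 T7Select415-1 phage displaying the peptide were injected into the tail vein of mice bearing intracranial HIFko tumors and circulated 15 min. Tissues were excised and phage recovered and amplified in E. coli BLT5615. Non-recombinant control phage was injected into a separate mouse, and homing was expressed relative to it. Mean of three experiments, ±SEM.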

[9] = tested on: i.c. HIFko tumor derived cell suspension; assay: ex vivo binding of individual phage to tumor-derived cell suspension; format: cell-based, mouse; details: cell suspension from tumor containing brain relative to normal brain

## NH2-CGLSGLGVAGGMVRRFLVTLRIRRACGPPRVRVK(^εCbl)-CONH2 [CooP-CPP-Cbl]
[1]; 5 mg/kg i.v. every second day from d5
  signs of tumor burden: did not show any signs of tumor burden
[1]; 5 mg/kg i.v. every second day from d5, 4 mice/group
  body weight course: gained weight
[1]; 5 mg/kg i.v. every second day from d5, versus saline and free Cbl
  life span of the animals: prolonged the life span
[1]; 5 mg/kg i.v. every second day, four sections/animal
  size of the primary tumor versus control groups: no difference

## H-ACGLSGLGVA-NH2 [CooP]
[2]
  homing to subcutaneous HIFko tumors: did not home
[3]
  homing to tumors derived from VEGF-expressing HIFko cells: did not home
[4]
  homing to rat BT4C glioma xenografts: homed
[5]
  homing to MDA-MB-231 human breast cancer xenografts: No CooP peptide was detected
[6]
  homing to intracranial U87MG human glioma: homed
[7]
  effect of MDGI-expression on peptide homing to i.c. U87MG tumors: substantially increased

## CGLSGLGVA [phage 36]
[8]
  accumulation in other organs (liver, kidney, lung, normal brain): negligible accumulation
[9]
  brain tumor to normal brain ratio of ex vivo phage binding: over 80

## CSESGLGVA [phage 34]
[9]
  brain tumor to normal brain ratio of ex vivo phage binding: about 13
